Measured values published in ChEMBL document CHEMBL2176891, “Structural investigation of anti-Trypanosoma cruzi 2-iminothiazolidin-4-ones allows the identification of agents with efficacy in infected mice” (J Med Chem, 2012).
Calls of active or inactive are those of the source. The rule behind the calls is not given here.

How the values were obtained:
[1] = system: Trypanosoma cruzi; assay: Antitrypanosomal activity against Trypanosoma cruzi; assay type: functional, organism-based
[2] = Cytotoxicity against BALB/c mouse splenocytes assessed as highest nontoxic concentration by measuring [3H]-thymidine incorporation after 24 hrs by beta-radiation counting; assay type: cell-based, Splenocyte; conditions: for MNTC at 24 h: mouse, splenocytes, read-out: Activity; for highest nontoxic concentration: Mus musculus, Splenocyte, read-out: IC50
In short: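 BALB/c splenocytes, 5 × 10⁶ cells/well in RPMI-1640 with 10% FBS. Compound in DMSO at 1.0, 10 and 100 μg/mL or more, triplicate; untreated and saponin controls. 24 h at 37 °C, 5% CO₂. 1.0 μCi ³H-thymidine added, incorporation read by β-counting as % of untreated. Highest nontoxic concentration estimated.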

[3] = system: Trypanosoma cruzi; assay: Antitrypanosomal activity against trypomastigotes of Trypanosoma cruzi Y infected in LLC-MK2 cells assessed as parasite motility after 24 hrs; assay type: functional, organism-based; conditions: LLC-MK2, 24 h
In short: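 Y strain bloodstream trypomastigotes taken from LLC-MK2 culture supernatant, 4 × 10⁵ cells/well. Five compound concentrations (DMSO), triplicate, 24 h at 37 °C, 5% CO₂. Viable parasites judged by motility in a Neubauer chamber. Inhibition calculated relative to untreated culture; IC50 by nonlinear regression.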

[4] = target: T1, Cruzipain (Trypanosoma cruzi, UniProt P25779); assay: (§1) Inhibition of Trypanosoma cruzi recombinant cruzain using Z-FR-AMC as substrate at 20 uM preincubated for 10 mins before substrate addition
[5] = target: Cruzipain (Trypanosoma cruzi) (UniProt P25779); assay: as §1
[6] = target: T2, Procathepsin L (Homo sapiens, UniProt P07711); assay: Inhibition of recombinant cathepsin L using ZFR-pNA as substrate preincubated for 45 mins
In short: (§2)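 Recombinant cathepsin L or S activated with 1 mM DTT in 0.1 M acetate pH 5.5. Preincubated 45 min at room temperature with compound in phosphate buffer with 0.1% BSA, 1 mM EDTA and 0.001% Tween. Z-FR-pNA added, reaction 5 min; final 30 nM enzyme and 5.0 μM substrate. Triplicate runs; IC50 from at least seven concentrations.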
Target sequence in this assay (P07711 whole entry): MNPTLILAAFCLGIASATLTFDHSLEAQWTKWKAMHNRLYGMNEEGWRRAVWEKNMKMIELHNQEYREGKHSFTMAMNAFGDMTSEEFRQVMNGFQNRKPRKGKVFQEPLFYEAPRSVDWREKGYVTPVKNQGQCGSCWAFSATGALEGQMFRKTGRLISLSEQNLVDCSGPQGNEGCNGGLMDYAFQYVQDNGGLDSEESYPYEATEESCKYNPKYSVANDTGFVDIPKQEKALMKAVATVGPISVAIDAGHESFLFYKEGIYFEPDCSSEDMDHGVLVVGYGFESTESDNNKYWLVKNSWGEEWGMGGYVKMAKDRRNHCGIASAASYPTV

[7] = Antiproliferative activity against concanavalin A-stimulated BALB/c mouse splenocytes after 72 hrs by AlamarBlue assay; assay type: cell-based; conditions: Splenocyte
In short: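 Splenocytes from BALB/c mice at 5 × 10⁶ cells/well in RPMI-1640 with 10% FBS, stimulated with 2.0 μg/mL concanavalin A. Compounds in DMSO, six concentrations in triplicate. Controls: con A alone, no con A, and con A plus 0.01 μg/mL cyclosporin A. 72 h at 37 °C, 5% CO₂. AlamarBlue for 1 h, fluorescence ex 530/em 590 nm. IC50 by nonlinear regression.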

[8] = target: Cathepsin S (Homo sapiens, UniProt P25774); assay: Inhibition of recombinant cathepsin S using ZFR-pNA as substrate preincubated for 45 mins; in short: as §2
[9] = system: Trypanosoma cruzi; assay: Antitrypanosomal activity against epimastigotes of Trypanosoma cruzi Y in axenic culture assessed as parasite motility after 11 days; conditions: 264 h
[10] = target: T2, Procathepsin L; assay: Inhibition of recombinant cathepsin L using ZFR-pNA as substrate at 100 uM preincubated for 45 mins; in short: as §2
Target sequence in this assay (P07711 114-333 limits assumed): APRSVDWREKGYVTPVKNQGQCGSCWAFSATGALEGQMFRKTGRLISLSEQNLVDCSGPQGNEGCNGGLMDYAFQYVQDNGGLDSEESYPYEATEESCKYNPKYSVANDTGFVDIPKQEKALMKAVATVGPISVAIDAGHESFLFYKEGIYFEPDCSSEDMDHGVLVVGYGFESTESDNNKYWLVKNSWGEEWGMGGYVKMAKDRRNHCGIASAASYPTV

[11] = Selectivity index, ratio of IC50 for concanavalin A-stimulated BALB/c mouse splenocytes to IC50 for trypomastigotes of Trypanosoma cruzi Y infected in mouse peritoneal macrophages
In short: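 Ratio of splenocyte IC50 to IC50 against intracellular parasites in Y strain-infected peritoneal macrophages (4-day assay).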

[12] = system: Trypanosoma cruzi; assay: Antitrypanosomal activity against trypomastigotes of Trypanosoma cruzi Y infected in mouse peritoneal macrophages assessed as reduction of intracellular parasite level after 4 days; assay type: functional, organism-based; conditions: 96 h
In short: (§3)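 Peritoneal exudate macrophages, 2 × 10⁵/well on coverslips, infected with Y strain trypomastigotes at 10 parasites per macrophage for 2 h, then washed. Compound in DMSO added for 6 h, medium replaced, culture continued 4 days. After methanol fixation and Giemsa staining, 100 cells per slide counted for % infected macrophages and amastigotes per cell. IC50 based on % infected cells versus untreated.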

[13] = system: Trypanosoma cruzi; assay: Antitrypanosomal activity against trypomastigotes of Trypanosoma cruzi Y infected in mouse peritoneal macrophages assessed as reduction of intracellular parasite level at 10 uM after 4 days; assay type: functional, organism-based; in short: as §3
[14] = system: Trypanosoma cruzi; assay: Antitrypanosomal activity against trypomastigotes of Trypanosoma cruzi Y infected in BALB/c mouse assessed as reduction of blood parasite level at 250 umol/kg, po qd for 5 days; assay type: functional; set-up: scale not given: the % may be the effect or the level left
In short: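 Female BALB/c mice, 6–8 weeks old, infected ip with 10⁴ Y strain bloodstream trypomastigotes in saline; six mice per group. From day 5 postinfection, 250 μmol/kg given orally by gavage once daily for 5 days. Fresh-blood parasitemia counted in a hemocytometer. Reduction = (vehicle − treated)/vehicle × 100, using day 5 of treatment; two independent experiments.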

[15] = system: Trypanosoma cruzi; assay: Inhibition of trypomastigotes of Trypanosoma cruzi Y invasion to mouse peritoneal macrophages at 50 uM […]; assay type: functional, organism-based
[16] = target: T1, Cruzipain; assay: Inhibition of Trypanosoma cruzi recombinant cruzain using Z-FR-AMC as substrate preincubated for 10 mins before substrate addition; conditions: read-out: IC50
In short: (§4)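 Recombinant cruzain preincubated 10 min at room temperature with compound (DMSO) in phosphate buffer containing EDTA, 100 mM NaCl and DTT. Z-FR-AMC then added; final 0.5 nM enzyme and 2 μM substrate. Fluorescence read at 1, 5 and 10 min; % inhibition versus no-inhibitor control. Single-point values are triplicate means; IC50 by nonlinear regression from multiple concentrations. Some runs used 0.01% Triton X-100.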

[17] = target: Cruzipain (Trypanosoma cruzi) (UniProt P25779); assay: Inhibition of Trypanosoma cruzi recombinant cruzain using Z-FR-AMC as substrate at 20 uM preincubated for 10 mins before substrate addition in presence of 0.01% of Triton X-100; in short: as §4
[18] = system: Mus musculus; assay: Toxicity in BALB/c mouse assessed as reduction in body weight at 250 umol/kg, po qd for 5 days; assay type: organism-based; conditions: in vivo, 120 h
[19] = system: Mus musculus; assay: Toxicity in BALB/c mouse assessed as mortality at 250 umol/kg, po qd for 5 days; assay type: organism-based; conditions: in vivo, 120 h
In short: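 Female BALB/c mice, 6–8 weeks old, were infected i.p. with 10⁴ Y strain bloodstream trypomastigotes in saline and randomly grouped, six per group. From day 5 postinfection, drug was given orally by gavage at 250 μmol/kg once daily for five consecutive days. Blood parasites were counted by hemocytometer, and survival was followed for one month. Untreated and benznidazole-treated infected mice served as controls.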

[20] = system: Trypanosoma cruzi; assay: Antitrypanosomal activity against epimastigotes of Trypanosoma cruzi Y assessed as reduction of proteolytic activity using gelatin as substrate after 48 hrs by zymography assays
[21] = system: Trypanosoma cruzi; assay: Induction of ultrastructural alteration of trypomastigotes of Trypanosoma cruzi Y at 3.9 uM by transmission electron microscopy; assay type: functional, organism-based
In short: (§5)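 Y strain bloodstream trypomastigotes and infected macrophages exposed to 3.9 μM compound, then examined by transmission and scanning electron microscopy.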

[22] = system: Trypanosoma cruzi; assay: Induction of ultrastructural alteration of trypomastigotes of Trypanosoma cruzi Y at 3.9 uM by scanning electron microscopy; assay type: functional, organism-based; in short: as §5

Chain of Cruzipain (Trypanosoma cruzi) (P25779 123-467 limits assumed): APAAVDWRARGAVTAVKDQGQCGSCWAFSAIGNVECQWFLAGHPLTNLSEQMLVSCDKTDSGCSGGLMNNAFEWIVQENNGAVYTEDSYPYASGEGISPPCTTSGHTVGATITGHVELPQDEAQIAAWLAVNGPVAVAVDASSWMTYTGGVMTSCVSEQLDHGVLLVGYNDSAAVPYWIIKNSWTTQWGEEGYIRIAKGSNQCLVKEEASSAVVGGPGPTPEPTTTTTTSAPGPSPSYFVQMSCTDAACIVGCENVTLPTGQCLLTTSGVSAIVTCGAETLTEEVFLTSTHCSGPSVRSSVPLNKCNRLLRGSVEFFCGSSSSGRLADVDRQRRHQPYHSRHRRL
T1 sequence (P25779 whole entry): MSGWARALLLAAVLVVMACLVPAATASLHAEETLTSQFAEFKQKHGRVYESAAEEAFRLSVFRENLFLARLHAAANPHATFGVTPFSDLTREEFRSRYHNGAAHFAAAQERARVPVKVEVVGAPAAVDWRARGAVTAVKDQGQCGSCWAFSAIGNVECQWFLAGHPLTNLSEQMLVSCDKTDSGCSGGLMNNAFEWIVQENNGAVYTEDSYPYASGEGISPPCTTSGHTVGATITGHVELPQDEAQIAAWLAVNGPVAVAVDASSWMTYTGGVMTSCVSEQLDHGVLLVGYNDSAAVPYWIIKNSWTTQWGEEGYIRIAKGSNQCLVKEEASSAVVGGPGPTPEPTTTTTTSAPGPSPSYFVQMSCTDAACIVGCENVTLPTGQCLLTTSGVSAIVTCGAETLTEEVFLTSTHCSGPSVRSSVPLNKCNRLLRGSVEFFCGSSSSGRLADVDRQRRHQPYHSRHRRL
Chain of Cathepsin S (P25774 whole entry): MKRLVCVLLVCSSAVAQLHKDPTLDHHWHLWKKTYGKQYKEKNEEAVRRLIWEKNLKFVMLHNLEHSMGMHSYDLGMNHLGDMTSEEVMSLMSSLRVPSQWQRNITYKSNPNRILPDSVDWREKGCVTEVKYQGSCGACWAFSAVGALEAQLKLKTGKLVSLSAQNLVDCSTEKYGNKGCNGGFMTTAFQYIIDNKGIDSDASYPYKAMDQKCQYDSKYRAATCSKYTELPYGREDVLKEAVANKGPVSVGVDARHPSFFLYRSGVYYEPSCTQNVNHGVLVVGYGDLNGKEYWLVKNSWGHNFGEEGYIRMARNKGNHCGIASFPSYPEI

Row | Compound | inhibition [5] | MNTC at 24 h [2] [µg/mL] | IC50 [3] [µM] | IC50 [6] [µM] | IC50 [7] [µM] | IC50 [8] [µM] | IC50 [9] [µM] | inhibition [10] [%] | highest nontoxic concentration [2] [µM] | Ratio IC50 [11] | IC50 [12] [µM] | Activity [13] | Activity [14] [%] | other results
1 | Cc1ccc(SC/C=N/N=C2\NC(=O)C(C)S2)cc1 (configuration not stated) |  |  |  |  |  |  |  |  |  |  |  |  |  | IC50 [1]: 80.4 µM
2 | O=C(Cn1ccnc1[N+](=O)[O-])NCc1ccccc1 [BENZNIDAZOLE] |  |  | 6.2 |  |  |  | 6.6 |  |  |  | 13.9 | Active | >99 | 
3 | C/C(COc1ccccc1)=N\N=C1\SC(C(C)C)C(=O)N1c1ccccc1 (racemic) | 78% | > 100 | 6.1 | > 100 | > 262 | > 100 | 4.9 | 10 | > 262 | 25 | 10.1 | Active | 89.6 | inhibition [15]: Active; IC50 [16]: 6.6 µM; inhibition [17]: 81%; Activity [18]: Non-toxic; Activity [19]: Non-toxic; Activity [20]: Dose-dependent effect; Activity [21]: Active; Activity [22]: Active

Second part, led by results:

Row | inhibition [5] | Compound | MNTC at 24 h [2] [µg/mL] | IC50 [3] [µM] | IC50 [6] [µM] | IC50 [7] [µM] | IC50 [8] [µM] | IC50 [9] [µM] | inhibition [10] [%] | highest nontoxic concentration [2] [µM] | Ratio IC50 [11] | IC50 [12] [µM] | Activity [13] | Activity [14] [%] | other results
4 | inactive | C/C(COc1ccccc1)=N\Nc1nc(-c2ccccc2)cs1 | 50 | 19.6 |  |  |  |  |  |  |  |  |  |  | IC50 [4]: > 20 µM
5 | 0% | C/C(COc1ccccc1)=N\N=C1/NC(=O)CS1 | > 100 | 19 | > 100 | 98 | > 100 | 23.2 | 1 | > 200 | 10 | 19.5 |  |  | 
